Measurements collected from several papers.
Each line is one published result; the experiments were not run side by side.
CHRM2: Muscarinic acetylcholine receptor M2 (CHRM2, Homo sapiens, UniProt P08172)
PTGES: Prostaglandin E synthase (PTGES, Homo sapiens, UniProt O14684)

| SMILES | target | observed | action | technique | quantity | value |
| --- | --- | --- | --- | --- | --- | --- |
| CCCCCCCNCCCc1ccc([N+](=O)[O-])cc1 | CHRM2 | ligand displacement | – | radioligand | Ki | 3.2 µM |
| CC(C)[N+](C)(CCC(C(N)=O)(c1ccccc1)c1ccccc1)C(C)C | CHRM2 | ligand displacement | – | radioligand | IC50 | 0.007 µM |
| CCCCCc1cc(O)c2c(c1)OC(C)(C)c1ccc(C)cc1-2 | PTGES | enzyme activity | inhibitor | – | IC50 | > 10 µM |
| CC(C)C[C@H](NC(=O)CNC(=O)[C@H](C)NC(=O)c1ccc(S[C@@H]2O[C@H](CO)[C@H](O)[C@H](O)[C@H]2O)cc1)C(=O)N[C@@H](C)C(=O)N[C@H]1CCN(c2cc3c(cc2F)c(=O)c(C(=O)O)cn3C2CC2)C1 | PA-I galactophilic lectin (lecA, Pseudomonas aeruginosa, UniProt Q05097) | ligand displacement | – | FP | Ki | 12 µM |
| CC(C)C[C@H](NC(=O)[C@H](Cc1ccccc1)NC(=O)[C@H](Cc1ccc(O)cc1)NC(=O)CNC(=O)[C@H](CCCCN)NC(=O)[C@H](CO)NC(=O)[C@H](CCC(N)=O)NC(=O)CNC(=O)[C@@H](NC(=O)[C@H](CO)NC(=O)[C@@H]1CCCN1C(=O)[C@H](CO)NC(=O)[C@H](CCC(N)=O)NC(=O)[C@H](Cc1ccc(O)cc1)NC(=O)[C@H](CCC(=O)O)NC(=O)[C@H](C)NC(=O)[C@H](CCCCN)NC(=O)[C@@H](N)Cc1ccccc1)C(C)C)C(=O)N[C@@H](Cc1ccccc1)C(=O)N[C@@H](CCCNC(=N)N)C(=O)N1CCC[C@H]1C(=O)N[C@@H](CCCNC(=N)N)C(=O)N[C@@H](CC(N)=O)C(N)=O | Neuromedin-U receptor 1 (Mus musculus, UniProt O55040) | β-arrestin recruitment | agonist | – | EC50 | 0.000501 µM |
| CCCCCCCCCCCCNCCCc1ccc([N+](=O)[O-])cc1 | CHRM2 | ligand displacement | – | radioligand | Ki | 5.6 µM |
| CCCCCc1cc(O)c2c(c1)OC(C)(C)[C@@H]1CCC(C)=C[C@@H]21 | PTGES | enzyme activity | inhibitor | – | IC50 | > 10 µM |
| CC(C)(C)[C@H](NC(=O)C(F)(F)F)C(=O)N1C[C@H]2[C@@H]([C@H]1C(=O)N[C@H](C#N)C[C@@H]1CCNC1=O)C2(C)C | Organic anion transporter 3 (SLC22A8, Homo sapiens, UniProt Q8TCC7) | transporter uptake | inhibitor | – | Ki | 521 µM |
